Test results reported in ChEMBL document CHEMBL3585302, “Synthesis and antibacterial activities of cadiolides A, B and C and analogues” (Bioorg Med Chem, 2015).

Legend:
Bacillus subtilis = assay: Antibacterial activity against Bacillus subtilis CECT 35 assessed as inhibition of microbial growth incubated for 18 hrs by 2-fold microtiter broth dilution method; type: functional, organism-based; conditions: CECT 35, 18 h
In short: (§1)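 Compounds in DMSO, ten 2-fold serial dilutions (125 down to 0.24 µg/mL tested). Bacteria at OD620 = 0.001 in Nutrient Broth mixed 1:1 with dilutions. Incubated overnight (18 h) at 28°C or 37°C according to strain. Growth read turbidimetrically at OD620. MIC is the lowest concentration giving complete growth inhibition. Triplicate runs. Tetracycline as reference.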

Staphylococcus aureus = assay: Antibacterial activity against Staphylococcus aureus CECT 86 assessed as inhibition of microbial growth incubated for 18 hrs by 2-fold microtiter broth dilution method; type: functional, organism-based; conditions: CECT 86, 18 h; in short: as §1
[1] = Selectivity index, ratio of cytotoxicity against human neutrophils by annexin V-FITC and propidium iodide staining based cytofluorometry to antibacterial IC50 against Enterococcus faecalis CECT 481; type: toxicity; conditions: read-out: Selectivity Index
[2] = Toxicity in human neutrophils assessed as induction of necrosis at 100 uM incubated for 24 hrs by annexin V-FITC and propidium iodide staining based cytofluorometry; type: cell-based; conditions: neutrophil
In short: (§2)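 Freshly isolated donor neutrophils (2 x 10⁶ cells/mL stock, diluted into supplemented RPMI) cultured 24 h with 30 or 100 µM. Stained with annexin V-FITC/propidium iodide; 1 x 10⁴ cells analysed by flow cytometry. Gating: annexin V+/PI− apoptotic, V+/PI+ late apoptotic/necrotic, V−/PI− viable. Mean ± SEM, n=3, compared against vehicle.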

[3] = system: Pectobacterium carotovorum; assay: Antibacterial activity against Erwinia carotovora CECT 225 assessed as inhibition of microbial growth incubated for 18 hrs by 2-fold microtiter broth dilution method; type: functional, organism-based; conditions: CECT 225, 18 h; in short: as §1
Bacillus cereus = assay: Antibacterial activity against Bacillus cereus CECT 148 assessed as inhibition of microbial growth incubated for 18 hrs by 2-fold microtiter broth dilution method; type: functional, organism-based; conditions: CECT 148, 18 h; in short: as §1
[4] = Selectivity index, ratio of cytotoxicity against human neutrophils by MTT assay to antibacterial IC50 against Escherichia coli CECT 405; type: toxicity; conditions: read-out: Selectivity Index
[5] = Selectivity index, ratio of cytotoxicity against human neutrophils by annexin V-FITC and propidium iodide staining based cytofluorometry to antibacterial IC50 against Staphylococcus aureus CECT 86; type: toxicity; conditions: read-out: Selectivity Index
[6] = Selectivity index, ratio of cytotoxicity against human neutrophils by annexin V-FITC and propidium iodide staining based cytofluorometry to antibacterial IC50 against Escherichia coli CECT 405; type: toxicity; conditions: read-out: Selectivity Index
[7] = Selectivity index, ratio of cytotoxicity against human neutrophils by annexin V-FITC and propidium iodide staining based cytofluorometry to antibacterial IC50 against Salmonella typhi CECT 409; type: toxicity; conditions: read-out: Selectivity Index
[8] = Selectivity index, ratio of cytotoxicity against human neutrophils by MTT assay to antibacterial IC50 against Salmonella typhi CECT 409; type: toxicity; conditions: read-out: Selectivity Index
[9] = Cytotoxicity against human neutrophils assessed as reduction in cell viability at 30 uM incubated for 24 hrs by MTT assay; type: cell-based; conditions: neutrophil
In short: (§3)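 Neutrophils from buffy coats of healthy donors were isolated by Ficoll-Hypaque gradient and seeded at 2 x 10⁵ cells/mL in supplemented RPMI. Exposed to 30 or 100 µM for 24 h at 37 °C, then MTT (2 mg/mL in PBS) added for 3 h. Formazan dissolved in DMSO and read at 560 and 630 nm. Mean ± SEM of n=6-9 independent experiments, compared against vehicle.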

[10] = Selectivity index, ratio of cytotoxicity against human neutrophils by MTT assay to antibacterial IC50 against Staphylococcus aureus CECT 86; type: toxicity; conditions: read-out: Selectivity Index
Salmonella typhi = assay: Antibacterial activity against Salmonella typhi CECT 409 assessed as inhibition of microbial growth incubated for 18 hrs by 2-fold microtiter broth dilution method; type: functional, organism-based, Salmonella enterica subsp. enterica serovar Typhi; conditions: Salmonella enterica, CECT 409, 18 h
In short: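 Compounds in DMSO, ten 2-fold serial dilutions (125 down to 0.24 µg/mL), mixed 1:1 with bacteria in Nutrient Broth at OD620 = 0.001. Incubated overnight (18 h) at 28 or 37 °C depending on strain. Growth read turbidimetrically at OD620; MIC is the lowest concentration completely inhibiting growth, per CLSI. Triplicate runs; tetracycline reference.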

[11] = Toxicity in human neutrophils assessed as cell survival at 30 uM incubated for 24 hrs by annexin V-FITC and propidium iodide staining based cytofluorometry; conditions: neutrophil; in short: as §2
[12] = Toxicity in human neutrophils assessed as induction of apoptosis at 30 and 100 uM incubated for 24 hrs by annexin V-FITC and propidium iodide staining based cytofluorometry; type: cell-based; conditions: neutrophil; in short: as §2
[13] = Cytotoxicity against human neutrophils assessed as reduction in cell viability at 100 uM incubated for 24 hrs by MTT assay; type: cell-based; conditions: neutrophil; in short: as §3
Escherichia coli [14] = assay: Antibacterial activity against Escherichia coli CECT 100 assessed as inhibition of microbial growth incubated for 18 hrs by 2-fold microtiter broth dilution method; type: functional, organism-based; conditions: CECT 100, 18 h; in short: as §1
Enterococcus faecalis = assay: Antibacterial activity against Enterococcus faecalis CECT 481 assessed as inhibition of microbial growth incubated for 18 hrs by 2-fold microtiter broth dilution method; type: functional, organism-based; conditions: CECT 481, 18 h; in short: as §1
Escherichia coli [15] = assay: Antibacterial activity against Escherichia coli CECT 405 assessed as inhibition of microbial growth incubated for 18 hrs by 2-fold microtiter broth dilution method; type: functional, organism-based; conditions: CECT 405, 18 h; in short: as §1
[16] = Selectivity index, ratio of cytotoxicity against human neutrophils by MTT assay to antibacterial IC50 against Enterococcus faecalis CECT 481; type: toxicity; conditions: read-out: Selectivity Index

SMILES: O=C1O/C(=C\c2ccc(O)c(Br)c2)C(c2cc(Br)c(O)c(Br)c2)=C1C(=O)c1ccc(O)c(Br)c1
- MIC (Bacillus subtilis): 125 µg/mL
- IC50 (Staphylococcus aureus): 2720 nM
- MIC (Staphylococcus aureus): 1.95 µg/mL
- selectivity ratio [1]: 5
- Activity [2]: 36%
- MIC [3]: 125 µg/mL
- IC50 (Bacillus cereus): 2720 nM
- MIC (Bacillus cereus): 1.95 µg/mL
- selectivity ratio [4]: 5
- selectivity ratio [5]: 5
- selectivity ratio [6]: 5
- selectivity ratio [7]: 5
- selectivity ratio [8]: 5
- Activity [9]: Non-toxic
- selectivity ratio [10]: 5
- IC50 (Salmonella typhi): 2720 nM
- MIC (Salmonella typhi): 1.95 µg/mL
- Activity [11]: Non-toxic
- Activity [12]: Non-toxic
- Activity [13]: Toxic
- IC50 (Escherichia coli [14]): > 175000 nM
- MIC (Escherichia coli [14]): > 125 µg/mL
- IC50 (Enterococcus faecalis): 2720 nM
- MIC (Enterococcus faecalis): 1.95 µg/mL
- IC50 (Escherichia coli [15]): 2720 nM
- MIC (Escherichia coli [15]): 1.95 µg/mL
- selectivity ratio [16]: 5
